High-throughput results: PubChem BioAssay, The Scripps Research Institute Molecular Screening Center
PAFAH1B3 FP inh: PAFAH1B3 enzyme inhibitors, primary screen, biochemical, fluorescence polarization, human; recombinant PAFAH1B3, FP-rhodamine probe; AID 492972, 2010; inhibition, % at 3.39 µM; 340,000 compounds, 0.28% hits; Platelet-activating factor acetylhydrolase IB subunit alpha1 (Homo sapiens), Q15102;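 active means inhibition above the screen-wide average of all tested compounds plus 3 SD, cut at about 25% in these data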;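 further: 0% = enzyme with DMSO only and 100% = wells lacking PAFAH1B3 protein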
VIM-2 inh: VIM-2 metallo-beta-lactamase inhibitors, primary screen, biochemical, epi-absorbance readout, Pseudomonas aeruginosa enzyme | purified VIM-2, nitrocefin hydrolysis, epi-absorbance fluorescence | inhibition, % at 5.6 µM | 290,000 compounds, 0.89% hits | AID 1527, 2009;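 active means inhibition above the mean of all tested compounds plus 3 SD, cutoff set per screening run, cut at about 7.5% in these data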;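 further: red hydrolysis product quenches plate fluorescence so inhibitors raise well fluorescence; 0% = enzyme with DMSO and 100% = DMSO without enzyme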
PAFAH1B2 inh: PAFAH1B2 enzyme inhibitors, primary screen, biochemical, fluorescence polarization, human. Platelet-activating factor acetylhydrolase IB subunit alpha2 (Homo sapiens), P68402. recombinant PAFAH1B2, FP-rhodamine activity probe. inhibition, % at 3.39 µM. 340,000 compounds, 1.2% hits. AID 492953, 2010;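 active means inhibition above the mean of all tested compounds plus 3 SD, cut at about 24% in these data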;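 further: 0% = enzyme with DMSO and 100% = wells lacking PAFAH1B2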
Target sequence (P68402 whole entry, looked up): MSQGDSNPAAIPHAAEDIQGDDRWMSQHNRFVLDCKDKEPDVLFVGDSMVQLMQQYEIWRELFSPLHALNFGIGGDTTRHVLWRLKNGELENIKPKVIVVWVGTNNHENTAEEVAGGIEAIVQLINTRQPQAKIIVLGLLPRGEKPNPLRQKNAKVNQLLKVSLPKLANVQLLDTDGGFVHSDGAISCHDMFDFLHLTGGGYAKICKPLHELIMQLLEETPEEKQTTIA
IMP-1 inh-1: IMP-1 metallo-beta-lactamase inhibitors, primary screen, biochemical, epi-absorbance readout, Pseudomonas aeruginosa enzyme | AID 1556, 2009 | 290,000 compounds, 0.45% hits | inhibition, % at 5.6 µM | purified IMP-1, nitrocefin hydrolysis, epi-absorbance fluorescence | metallo-beta-lactamase IMP-1 (Pseudomonas aeruginosa);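 active means inhibition above the mean plus 3 SD of all compounds in the same screening run, cut at about 4.5% in these data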;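 further: 0% = IMP-1 with DMSO and 100% = DMSO wells lacking enzyme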
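Assay system: purified recombinant IMP-1 beta-lactamase. Input: IMP-1 0.2 nM before substrate addition. Buffer or medium: Zinc- and detergent-supplemented HEPES buffer, pH 7.1. Schedule: 25 °C, 15 min preincubation, 25 min reaction. Signal: Epi-absorbance fluorescence, 480 nm excitation, 530 nm emission. Evaluation: percent inhibition from optical density relative to buffer-blank wells.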
pPAFAH FP inh: pPAFAH enzyme inhibitors, primary screen, biochemical, fluorescence polarization, human. inhibition, % at 3.39 µM. recombinant pPAFAH, FP-rhodamine probe fluorescence polarization. 330,000 compounds, 1.5% hits;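 active means inhibition above the mean inhibition across the screen plus 3 SD, cut at about 25% in these data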;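 further: inhibitors block binding of the rhodamine activity-based probe so polarization drops; 0% = enzyme with DMSO and 100% = wells lacking pPAFAH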
Target sequence (Q13093 whole entry, looked up): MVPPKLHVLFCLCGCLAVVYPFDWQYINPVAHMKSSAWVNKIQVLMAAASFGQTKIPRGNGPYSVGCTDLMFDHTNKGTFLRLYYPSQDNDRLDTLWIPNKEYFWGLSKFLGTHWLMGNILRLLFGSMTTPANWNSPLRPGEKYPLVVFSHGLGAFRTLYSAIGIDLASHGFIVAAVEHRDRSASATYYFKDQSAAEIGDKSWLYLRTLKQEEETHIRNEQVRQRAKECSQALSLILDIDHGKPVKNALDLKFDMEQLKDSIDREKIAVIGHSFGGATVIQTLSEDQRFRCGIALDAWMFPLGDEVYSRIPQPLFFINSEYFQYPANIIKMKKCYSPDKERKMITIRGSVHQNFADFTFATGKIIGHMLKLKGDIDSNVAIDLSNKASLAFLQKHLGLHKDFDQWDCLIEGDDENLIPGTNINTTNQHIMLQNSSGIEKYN
PAFAH2 FP inh: PAFAH2 enzyme inhibitors, primary screen, biochemical, fluorescence polarization, human; AID 492956, 2010; inhibition, % at 3.39 µM; 340,000 compounds, 0.99% hits; Platelet-activating factor acetylhydrolase 2, cytoplasmic (Homo sapiens), Q99487; recombinant PAFAH2, FP-rhodamine activity probe;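 active means inhibition above the mean over all tested compounds plus 3 SD, cut at about 30% in these data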;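 further: inhibitors block probe labeling of enzyme so polarization drops; 0% = enzyme with DMSO and 100% = wells lacking PAFAH2 protein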
IMP-1 inh-2: IMP-1 metallo-beta-lactamase inhibitors, confirmation, selectivity assay for selective VIM-2 inhibitor project, biochemical, epi-absorbance readout, triplicate; shares compounds with VIM-2 inh; purified IMP-1, nitrocefin hydrolysis, epi-absorbance fluorescence; inhibition, % at 5.6 µM; 1,300 tested, under 10 active; call rule not given here;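 further: 0% = enzyme with vehicle and 100% = vehicle without enzyme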
VIM-2 FRET ctr: VIM-2 inhibitors in FRET format, confirmation, artefact control for selective VIM-2 inhibitor project, biochemical, epi-absorbance artifact exclusion; 1,300 compounds, 23% hits; shares compounds with VIM-2 inh; purified VIM-2, CCF2 FRET substrate hydrolysis; inhibition, % at 5.6 µM; AID 1857, 2009;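 active means inhibition above the mean of all tested compounds plus 3 SD, cut at about 19% in these data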;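 further: 0% = VIM-2 plus DMSO and 100% = no enzyme wells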
TEM-1 counter: TEM-1 serine beta-lactamase inhibitors, counter-screen for VIM-2 inhibitor project, biochemical, epi-absorbance, HTS | shares compounds with VIM-2 inh | Purified TEM-1, nitrocefin hydrolysis, epi-absorbance fluorescence | inhibition, % at 5.6 µM | 1,300 compounds, 3% hits | AID 1866, 2009;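 active means inhibition above that campaign's mean inhibition plus 3 SD, cut at about 0.46% in these data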;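 further: 0% = TEM-1 with DMSO and 100% = TEM-1 with 100 µM potassium clavulanate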
VIM-2 inh conf: VIM-2 metallo-beta-lactamase inhibitors, confirmation, biochemical, epi-absorbance, hits shared with IMP-1 screen | shares compounds with VIM-2 inh | purified VIM-2, nitrocefin hydrolysis | inhibition, % at 5.6 µM | 1,300 compounds, 96% hits | AID 2187, 2009;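 active means inhibition of the VIM-2 beta-lactamase enzyme above about 11% from the earlier first-round screen, limit read from the data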;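 further: 0% = VIM-2 with DMSO and 100% = buffer wells without enzyme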
* = called active by the depositor; . = no result shown. Shown are actives, neighbours in structure and some others; about 3.6% of the full set was active somewhere.

SMILES | PAFAH1B3 FP inh | VIM-2 inh | PAFAH1B2 inh | IMP-1 inh-1 | pPAFAH FP inh | PAFAH2 FP inh | IMP-1 inh-2 | VIM-2 FRET ctr | TEM-1 counter | VIM-2 inh conf
CC(C)(C)OC(=O)NCC1CCC(C(=O)NC[C@H](CC(=O)O)c2ccc(Cl)cc2)CC1 (some centres not stated) | -4 | 0 | -2 | -1 | -4 | -4 | . | . | . | .
COC(=O)c1c(NC(=O)c2ccco2)sc2c1CC(C)(C)NC2(C)C | 5 | 13* | -4 | 1 | -1 | 1 | -5 | 3 | -8 | 17*
O=C(COC(=O)c1ccccn1)NCc1cccc(Cl)c1 | 3 | . | 0 | . | . | 6 | . | . | . | .
O=C(Nc1cccc(Cl)c1)c1nc[nH]c1C(=O)N1CCN(c2ccccc2)CC1 | 6 | . | 0 | . | 4 | -1 | . | . | . | .
Cn1c(SCC(=O)O)nc2sc3c(c2c1=O)CCC3 | 2 | 14* | 4 | -2 | . | -6 | -4 | 30* | -6 | 22*
CC#Cc1cc2c(cc1O)CCC1C2CCC2(C)C(O)CCC12 (configuration not stated) | 3 | . | 1 | . | . | 4 | . | . | . | .
O=C(CSc1ccccc1)N1CCN(S(=O)(=O)c2ccccc2)CC1 | -7 | 0 | 8 | 0 | 6 | 7 | . | . | . | .
CC(=O)c1c(Cl)nc2cccc3c2c1-c1ccccc1C3=O | 6 | 20* | 12 | -2 | 5 | 10 | -1 | 0 | 0 | 31*
N#Cc1nc(-c2ccccc2)oc1NCCCn1ccnc1 | 7 | 26* | 3 | -5 | 0 | -2 | -3 | -11 | -6 | 45*
C[C@H](NC(=O)c1nc[nH]c1C(=O)NCCCCCN)C(=O)OCc1ccccc1 | -14 | . | 6 | . | 6 | 3 | . | . | . | .
CC(=O)Nc1ccc(S(=O)(=O)NCCC(=O)OCc2nnc(-c3ccccc3)o2)cc1 | 2 | . | -2 | . | 5 | -1 | . | . | . | .
Cc1nc(-c2ccccn2)nc(SCC(=O)c2ccccc2)c1Cl | . | 54* | . | -2 | -3 | . | -4 | -25 | -6 | 72*
CNC(=O)CSc1nnc(NC(=O)C2CC(=O)N(c3ccccc3OC)C2)s1 (configuration not stated) | 2 | 33* | -2 | -3 | 7 | -27 | -4 | -1 | -4 | 0
CN1CCN(c2ccc(NC(=O)c3ccc4c(c3)OCCO4)cc2)CC1 | 4 | 18* | 2 | -2 | 3 | 6 | -3 | -6 | -6 | 34*
COc1cc(OC)cc(-c2nc3cc(C)ccc3o2)c1 | 8 | -4 | 2 | -2 | -1 | -8 | . | . | . | .
COc1ccc(-c2cc(C(F)(F)F)nc(SCCC(=O)N3CCN4CCCC4C3)n2)cc1 (configuration not stated) | -2 | 13* | 2 | 3 | 3 | -8 | -3 | 6 | -7 | 29*
COc1ccc(NS(=O)(=O)c2cc(NC(=O)c3ccc(=O)[nH]c3)ccc2N2CCCC2)cc1 | 8 | -1 | 4 | 0 | 12 | 9 | . | . | . | .
CCN1CCN(Cc2cc(=O)oc3cc4c(cc23)CCC4)CC1 | -6 | 13* | 2 | -4 | 2 | -2 | -3 | -5 | -3 | 31*
Cc1cccc(-n2c(CCn3nc(C)c([N+](=O)[O-])c3C)n[nH]c2=S)c1 | 3 | 17* | -2 | -5 | 8 | 5 | -4 | 46* | -7 | 30*
COc1ccc(S(=O)(=O)N2CCN(Cc3ccc(Cl)cc3)CC2)cc1 | -5 | -2 | 5 | 0 | 8 | 1 | . | . | . | .
CNC(=S)N/N=C(\C)c1ccc(-n2ccnc2)cc1 | 4 | 23* | 0 | 1 | 1 | 6 | -4 | -15 | -7 | 43*
O=S(=O)(/N=C/c1ccccc1O)c1cccs1 | 9 | -2 | 7 | -3 | 1 | 2 | . | . | . | .
O=C(Nc1ccccc1C(=O)NCCCN1CCOCC1)c1ccc(Cl)cc1 | -3 | 0 | 0 | -1 | 0 | -5 | . | . | . | .
Cn1c(C(=O)NCCCN2CCCCCC2)cc2c(=O)n(C)c3ccccc3c21 | 0 | 22* | 1 | 1 | 1 | -11 | 0 | -2 | -4 | 29*
O=C(COc1ccccc1/C=C\c1nc(O)c([N+](=O)[O-])c(=O)[nH]1)Nc1ccccc1 | -4 | 0 | 0 | -1 | . | 3 | . | . | . | .
SMILES | PAFAH1B3 FP inh | VIM-2 inh | PAFAH1B2 inh | IMP-1 inh-1 | pPAFAH FP inh | PAFAH2 FP inh | IMP-1 inh-2 | VIM-2 FRET ctr | TEM-1 counter | VIM-2 inh conf
NC(=S)N1N=C(c2ccccc2)CC1=O | 4 | . | 9 | . | . | 5 | . | . | . | .
CN1CCN(C(=O)CCCOc2cc(=O)n(C)c3ccccc23)CC1 | -1 | 18* | 8 | -3 | 3 | -10 | -3 | -2 | -5 | 38*
C=CCSc1nnc2nc3c(nn12)c1cc(C)ccc1n3CC=C | 9 | 15* | 9 | -3 | 2 | 0 | -2 | 3 | -5 | 19*
COc1ccc(CCNc2oc(-c3ccc(OC)c(OC)c3)nc2C#N)cc1 | 2 | -1 | 1 | -5 | 9 | 3 | . | . | . | .
CC12CCC(c3c(C(=O)O)nn(-c4ccccc4)c31)C2(C)C (configuration not stated) | 5 | 14* | 7 | 0 | -3 | 3 | -3 | 26* | -2 | 18*
Cc1cccc(C(=O)NC(=S)Nc2ccc(S(=O)(=O)N3CCN(C)CC3)cc2)c1 | 10 | 38* | 3 | -3 | 4 | -4 | -2 | 3 | -9 | 69*
COc1cc(OC)c(-c2nn3c(-c4ccco4)nnc3s2)cc1OC | 13 | 36* | 3 | 4 | . | 6 | -2 | -5 | -4 | 42*
